Test results taken from ChEMBL document CHEMBL1157789, “Design, synthesis and SAR of phenylamino-substituted 5,11-dihydro-dibenzo[a,d]cyclohepten-10-ones and 11H-dibenzo[b,f]oxepin-10-ones as p38 MAP kinase inhibitors” (Bioorg Med Chem Lett, 2010).
Calls of active or inactive are those of the source. The rule behind the calls is not given here.

Tests used:
[1] = target: T1, NUAK family SNF1-like kinase 1 (Homo sapiens) (UniProt O60285); assay: Inhibition of ARK5 at 10 uM
T1 sequence (whole entry): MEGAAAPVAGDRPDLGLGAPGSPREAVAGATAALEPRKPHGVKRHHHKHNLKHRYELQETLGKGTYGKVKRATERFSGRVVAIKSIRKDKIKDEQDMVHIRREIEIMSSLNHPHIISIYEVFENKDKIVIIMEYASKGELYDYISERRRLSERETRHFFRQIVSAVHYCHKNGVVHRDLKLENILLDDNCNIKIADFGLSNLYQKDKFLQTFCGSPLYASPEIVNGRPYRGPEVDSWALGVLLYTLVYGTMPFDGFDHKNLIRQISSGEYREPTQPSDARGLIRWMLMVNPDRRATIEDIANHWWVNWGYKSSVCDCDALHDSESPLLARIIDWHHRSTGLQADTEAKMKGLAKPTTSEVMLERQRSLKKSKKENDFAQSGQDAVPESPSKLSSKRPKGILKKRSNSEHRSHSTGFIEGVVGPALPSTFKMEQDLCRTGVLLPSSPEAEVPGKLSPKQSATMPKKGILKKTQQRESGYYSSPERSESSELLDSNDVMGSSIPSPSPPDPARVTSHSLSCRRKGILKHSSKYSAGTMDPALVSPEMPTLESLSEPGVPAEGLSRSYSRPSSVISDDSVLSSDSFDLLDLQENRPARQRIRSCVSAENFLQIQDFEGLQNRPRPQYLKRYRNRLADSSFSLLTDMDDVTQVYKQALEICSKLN

[2] = target: Hepatocyte growth factor receptor (Homo sapiens) (UniProt P08581); assay: Inhibition of MET at 10 uM
[3] = target: Focal adhesion kinase 1 (Homo sapiens) (UniProt Q05397); assay: Inhibition of FAK at 10 uM
Chain of Focal adhesion kinase 1 (Homo sapiens) (Q05397 2-1052 limits assumed): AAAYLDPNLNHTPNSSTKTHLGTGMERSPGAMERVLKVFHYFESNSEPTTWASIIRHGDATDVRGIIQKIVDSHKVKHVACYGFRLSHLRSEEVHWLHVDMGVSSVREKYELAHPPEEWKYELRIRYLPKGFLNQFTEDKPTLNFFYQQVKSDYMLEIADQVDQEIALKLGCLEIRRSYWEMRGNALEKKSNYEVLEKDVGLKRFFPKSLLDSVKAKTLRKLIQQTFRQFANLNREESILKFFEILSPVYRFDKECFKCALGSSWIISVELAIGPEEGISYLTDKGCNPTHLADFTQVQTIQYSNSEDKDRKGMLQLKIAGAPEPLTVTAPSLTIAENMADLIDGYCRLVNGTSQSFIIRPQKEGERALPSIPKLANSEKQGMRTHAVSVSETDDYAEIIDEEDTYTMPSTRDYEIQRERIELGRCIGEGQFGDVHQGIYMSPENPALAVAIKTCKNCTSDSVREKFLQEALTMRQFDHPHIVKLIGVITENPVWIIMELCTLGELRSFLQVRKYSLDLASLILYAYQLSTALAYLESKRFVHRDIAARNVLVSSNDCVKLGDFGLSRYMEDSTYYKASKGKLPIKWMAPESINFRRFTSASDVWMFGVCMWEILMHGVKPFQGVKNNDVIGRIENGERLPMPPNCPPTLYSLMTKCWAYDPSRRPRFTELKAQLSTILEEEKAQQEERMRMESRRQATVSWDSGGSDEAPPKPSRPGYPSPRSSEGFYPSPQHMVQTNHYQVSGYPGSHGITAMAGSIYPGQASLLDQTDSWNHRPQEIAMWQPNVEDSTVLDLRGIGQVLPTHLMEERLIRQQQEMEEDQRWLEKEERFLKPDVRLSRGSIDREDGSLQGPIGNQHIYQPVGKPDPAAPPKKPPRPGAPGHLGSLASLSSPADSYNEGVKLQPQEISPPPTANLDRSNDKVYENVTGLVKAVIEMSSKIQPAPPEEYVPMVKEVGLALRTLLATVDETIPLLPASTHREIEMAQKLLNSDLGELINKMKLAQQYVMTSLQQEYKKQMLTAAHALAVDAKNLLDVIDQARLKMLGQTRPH

[4] = Inhibition of p38 assessed as rate of ATF-2 phosphorylation at 10 uM by immunosorbent non-radioactive enzyme assay
Method in brief: (§1)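 p38α MAP kinase ELISA-type (immunosorbent, non-radioactive) assay. Enzyme was incubated with ATP at 100 µM, ATF-2 as substrate, and test compound at 10^-5 to 10^-8 M. Activity was read as the rate of ATF-2 phosphorylation. SB203580 served as the reference inhibitor.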

[5] = target: RAC-alpha serine/threonine-protein kinase (Homo sapiens) (UniProt P31749); assay: Inhibition of AKT1 at 10 uM
[6] = target: Vascular endothelial growth factor receptor 2 (Homo sapiens) (UniProt P35968); assay: Inhibition of VGFR2 at 10 uM
[7] = target: BDNF/NT-3 growth factors receptor (Homo sapiens) (UniProt Q16620); assay: Inhibition of TRKB at 10 uM
[8] = tested on: Serine/threonine-protein kinase B-raf (Homo sapiens), P15056 [V600E]; assay: Inhibition of B-Raf V600E mutant at 10 uM
[9] = target: Aurora kinase B (Homo sapiens) (UniProt Q96GD4); assay: Inhibition of Aurora B at 10 uM
[10] = target: Insulin-like growth factor 1 receptor (Homo sapiens) (UniProt P08069); assay: Inhibition of IGF1R at 10 uM
Chain of Insulin-like growth factor 1 receptor (Homo sapiens) (P08069 31-736 limits assumed): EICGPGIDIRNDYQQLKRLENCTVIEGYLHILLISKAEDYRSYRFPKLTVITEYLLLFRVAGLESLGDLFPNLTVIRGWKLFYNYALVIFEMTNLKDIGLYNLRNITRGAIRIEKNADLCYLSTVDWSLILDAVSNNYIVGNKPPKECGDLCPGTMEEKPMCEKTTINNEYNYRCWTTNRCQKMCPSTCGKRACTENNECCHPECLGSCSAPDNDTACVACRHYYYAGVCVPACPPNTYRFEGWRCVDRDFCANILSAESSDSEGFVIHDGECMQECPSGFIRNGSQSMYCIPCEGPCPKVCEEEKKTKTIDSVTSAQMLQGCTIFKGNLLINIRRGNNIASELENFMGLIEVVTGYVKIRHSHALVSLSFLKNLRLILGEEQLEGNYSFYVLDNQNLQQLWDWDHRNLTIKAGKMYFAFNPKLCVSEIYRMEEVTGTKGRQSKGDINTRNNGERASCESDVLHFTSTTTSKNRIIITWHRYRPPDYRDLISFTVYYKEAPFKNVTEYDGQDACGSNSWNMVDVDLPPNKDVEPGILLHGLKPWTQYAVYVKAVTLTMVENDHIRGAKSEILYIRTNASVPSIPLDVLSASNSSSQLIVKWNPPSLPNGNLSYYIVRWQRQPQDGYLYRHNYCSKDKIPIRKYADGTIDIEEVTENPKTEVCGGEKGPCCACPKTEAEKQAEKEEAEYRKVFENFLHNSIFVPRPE
Chain of Insulin-like growth factor 1 receptor (Homo sapiens) (P08069 741-1367 limits assumed): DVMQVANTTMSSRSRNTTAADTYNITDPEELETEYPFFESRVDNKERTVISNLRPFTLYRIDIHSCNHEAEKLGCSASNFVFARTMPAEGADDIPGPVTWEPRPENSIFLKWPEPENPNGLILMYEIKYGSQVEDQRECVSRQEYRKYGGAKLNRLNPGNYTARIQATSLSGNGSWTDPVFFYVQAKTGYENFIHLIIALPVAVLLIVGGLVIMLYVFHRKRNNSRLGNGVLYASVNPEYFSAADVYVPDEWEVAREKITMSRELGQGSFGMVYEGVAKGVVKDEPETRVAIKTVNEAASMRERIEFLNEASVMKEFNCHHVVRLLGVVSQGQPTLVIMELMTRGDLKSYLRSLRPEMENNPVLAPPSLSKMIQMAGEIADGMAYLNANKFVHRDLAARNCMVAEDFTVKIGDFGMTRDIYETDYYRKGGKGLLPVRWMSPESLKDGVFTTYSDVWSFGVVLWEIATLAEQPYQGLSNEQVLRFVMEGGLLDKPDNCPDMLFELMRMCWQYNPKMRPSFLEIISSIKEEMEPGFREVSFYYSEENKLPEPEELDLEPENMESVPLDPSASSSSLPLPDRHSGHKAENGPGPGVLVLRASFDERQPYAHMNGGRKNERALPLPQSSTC

[11] = target: Tyrosine-protein kinase receptor UFO (Homo sapiens) (UniProt P30530); assay: Inhibition of AXL at 10 uM
Chain of Tyrosine-protein kinase receptor UFO (Homo sapiens) (P30530 whole entry): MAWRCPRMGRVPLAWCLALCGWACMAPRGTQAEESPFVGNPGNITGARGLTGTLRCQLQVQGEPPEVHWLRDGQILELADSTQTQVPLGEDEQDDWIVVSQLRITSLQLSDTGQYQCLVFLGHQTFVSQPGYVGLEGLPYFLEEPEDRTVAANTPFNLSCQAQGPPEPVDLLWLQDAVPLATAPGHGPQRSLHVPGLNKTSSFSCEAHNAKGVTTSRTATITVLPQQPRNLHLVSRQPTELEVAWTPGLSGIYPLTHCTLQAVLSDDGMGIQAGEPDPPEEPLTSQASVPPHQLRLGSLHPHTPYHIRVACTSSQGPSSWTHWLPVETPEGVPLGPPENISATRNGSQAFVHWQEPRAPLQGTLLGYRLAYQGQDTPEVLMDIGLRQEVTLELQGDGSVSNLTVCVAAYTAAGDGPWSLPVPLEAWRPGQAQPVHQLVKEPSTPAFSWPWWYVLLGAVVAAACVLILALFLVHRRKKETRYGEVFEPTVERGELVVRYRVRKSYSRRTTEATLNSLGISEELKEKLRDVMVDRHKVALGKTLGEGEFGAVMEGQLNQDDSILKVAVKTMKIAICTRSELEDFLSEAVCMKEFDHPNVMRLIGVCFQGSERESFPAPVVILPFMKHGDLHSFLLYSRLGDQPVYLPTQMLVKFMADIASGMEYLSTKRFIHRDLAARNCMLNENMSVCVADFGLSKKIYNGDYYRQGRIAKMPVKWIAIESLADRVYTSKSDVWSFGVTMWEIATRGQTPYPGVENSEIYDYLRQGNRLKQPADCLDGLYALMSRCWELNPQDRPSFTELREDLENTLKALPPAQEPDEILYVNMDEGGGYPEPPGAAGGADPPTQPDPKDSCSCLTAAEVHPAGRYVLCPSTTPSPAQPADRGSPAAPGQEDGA

[12] = target: Serine/threonine-protein kinase PLK1 (Homo sapiens) (UniProt P53350); assay: Inhibition of PLK1 at 10 uM
Chain of Serine/threonine-protein kinase PLK1 (Homo sapiens) (P53350 whole entry): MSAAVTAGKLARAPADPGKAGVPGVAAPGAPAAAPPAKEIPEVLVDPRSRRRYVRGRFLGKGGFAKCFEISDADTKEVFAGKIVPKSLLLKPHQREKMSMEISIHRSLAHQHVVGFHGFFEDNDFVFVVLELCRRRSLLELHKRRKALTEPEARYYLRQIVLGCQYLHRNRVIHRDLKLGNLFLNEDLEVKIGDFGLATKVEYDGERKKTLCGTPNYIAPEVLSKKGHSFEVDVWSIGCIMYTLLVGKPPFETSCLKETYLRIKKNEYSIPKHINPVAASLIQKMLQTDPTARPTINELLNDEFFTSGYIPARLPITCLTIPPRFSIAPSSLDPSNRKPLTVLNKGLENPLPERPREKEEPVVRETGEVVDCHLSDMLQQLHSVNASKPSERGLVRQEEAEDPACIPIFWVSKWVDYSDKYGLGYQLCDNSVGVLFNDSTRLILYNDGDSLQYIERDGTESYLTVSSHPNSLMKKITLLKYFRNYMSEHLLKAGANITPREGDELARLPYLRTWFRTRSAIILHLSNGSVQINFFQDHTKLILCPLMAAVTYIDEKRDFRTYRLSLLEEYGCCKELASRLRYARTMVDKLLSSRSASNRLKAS

[13] = target: T2, Serine/threonine-protein kinase PLK4 (Homo sapiens) (UniProt O00444); assay: Inhibition of SAK at 10 uM
T2 sequence (whole entry): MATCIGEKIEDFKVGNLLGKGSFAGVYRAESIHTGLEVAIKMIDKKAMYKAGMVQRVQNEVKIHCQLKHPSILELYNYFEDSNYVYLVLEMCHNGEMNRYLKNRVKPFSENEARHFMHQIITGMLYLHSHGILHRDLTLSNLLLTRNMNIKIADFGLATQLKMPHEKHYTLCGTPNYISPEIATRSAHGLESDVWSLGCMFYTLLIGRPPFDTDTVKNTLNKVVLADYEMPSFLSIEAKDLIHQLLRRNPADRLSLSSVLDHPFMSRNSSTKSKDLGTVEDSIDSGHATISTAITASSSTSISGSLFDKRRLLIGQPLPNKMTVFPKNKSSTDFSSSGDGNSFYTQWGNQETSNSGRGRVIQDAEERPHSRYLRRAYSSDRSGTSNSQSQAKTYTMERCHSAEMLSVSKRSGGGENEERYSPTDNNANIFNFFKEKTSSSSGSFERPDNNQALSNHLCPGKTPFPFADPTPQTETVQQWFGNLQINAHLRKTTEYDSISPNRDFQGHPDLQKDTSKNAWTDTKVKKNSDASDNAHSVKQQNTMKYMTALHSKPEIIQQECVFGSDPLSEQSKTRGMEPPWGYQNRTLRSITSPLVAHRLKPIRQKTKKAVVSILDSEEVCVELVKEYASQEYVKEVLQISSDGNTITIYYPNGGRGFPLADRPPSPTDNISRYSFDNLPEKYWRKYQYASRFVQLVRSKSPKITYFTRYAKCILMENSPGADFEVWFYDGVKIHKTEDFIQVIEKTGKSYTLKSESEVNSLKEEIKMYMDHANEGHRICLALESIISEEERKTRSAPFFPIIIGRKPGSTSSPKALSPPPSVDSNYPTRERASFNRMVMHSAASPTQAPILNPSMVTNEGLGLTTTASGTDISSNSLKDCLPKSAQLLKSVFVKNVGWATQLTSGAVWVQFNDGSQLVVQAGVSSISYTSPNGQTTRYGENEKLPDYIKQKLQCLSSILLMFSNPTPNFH

[14] = target: Serine/threonine-protein kinase N1 (Homo sapiens) (UniProt Q16512); assay: Inhibition of PRK1 at 10 uM
[15] = target: Insulin receptor (Homo sapiens) (UniProt P06213); assay: Inhibition of INSR at 10 uM
[16] = target: Casein kinase II subunit alpha (Homo sapiens) (UniProt P68400); assay: Inhibition of CK2alpha1 at 10 uM
Chain of Casein kinase II subunit alpha (Homo sapiens) (P68400 whole entry, looked up): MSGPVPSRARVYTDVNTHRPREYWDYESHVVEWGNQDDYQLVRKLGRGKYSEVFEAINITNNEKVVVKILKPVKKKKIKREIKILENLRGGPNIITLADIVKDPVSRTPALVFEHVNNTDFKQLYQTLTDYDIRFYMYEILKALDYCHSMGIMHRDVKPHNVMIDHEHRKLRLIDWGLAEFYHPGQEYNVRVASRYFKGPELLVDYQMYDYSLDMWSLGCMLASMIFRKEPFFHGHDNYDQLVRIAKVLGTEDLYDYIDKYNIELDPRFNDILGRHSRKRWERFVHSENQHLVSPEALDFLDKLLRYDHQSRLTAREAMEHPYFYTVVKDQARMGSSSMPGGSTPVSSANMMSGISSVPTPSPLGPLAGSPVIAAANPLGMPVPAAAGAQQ

[17] = target: Proto-oncogene tyrosine-protein kinase Src (Homo sapiens) (UniProt P12931); assay: Inhibition of SRC at 10 uM
Chain of Proto-oncogene tyrosine-protein kinase Src (Homo sapiens) (P12931 2-536 limits assumed): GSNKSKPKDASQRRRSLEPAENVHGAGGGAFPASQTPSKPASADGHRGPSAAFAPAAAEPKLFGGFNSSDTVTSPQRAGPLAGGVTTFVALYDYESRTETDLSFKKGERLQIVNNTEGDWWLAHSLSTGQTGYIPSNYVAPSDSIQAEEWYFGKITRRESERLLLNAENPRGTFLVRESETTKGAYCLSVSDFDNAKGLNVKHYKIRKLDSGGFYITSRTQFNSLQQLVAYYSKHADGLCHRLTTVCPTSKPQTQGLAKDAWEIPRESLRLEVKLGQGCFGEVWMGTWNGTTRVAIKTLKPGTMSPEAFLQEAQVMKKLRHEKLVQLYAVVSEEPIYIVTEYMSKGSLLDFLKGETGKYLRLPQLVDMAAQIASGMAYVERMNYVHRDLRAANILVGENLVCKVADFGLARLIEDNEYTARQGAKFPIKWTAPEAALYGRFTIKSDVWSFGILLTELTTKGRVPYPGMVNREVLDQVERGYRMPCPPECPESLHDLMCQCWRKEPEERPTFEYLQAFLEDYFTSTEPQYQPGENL

[18] = Inhibition of p38 assessed as rate of ATF-2 phosphorylation by immunosorbent non-radioactive enzyme assay; method in brief: as §1

SMILES | inhibition [1] | inhibition [2] | inhibition [3] | inhibition [4] [%] | inhibition [5] | inhibition [6] | inhibition [7] | inhibition [8] | inhibition [9] | inhibition [10] | inhibition [11] | inhibition [12] | inhibition [13] | inhibition [14] | inhibition [15] | inhibition [16] | inhibition [17] | IC50 [18] [nM]
Nc1ccc(Nc2ccc3c(c2)Cc2ccccc2CC3=O)cc1 | inactive | inactive | inactive | 15 | inactive | inactive | inactive | inactive | inactive | inactive | inactive | inactive | inactive | inactive | inactive | inactive | inactive | –
O=C1Cc2cc(Nc3ccccc3)ccc2Cc2ccccc21 | inactive | inactive | inactive | 47 | inactive | inactive | inactive | inactive | inactive | inactive | inactive | inactive | inactive | inactive | inactive | inactive | inactive | –
O=C1Cc2ccccc2Cc2ccc(Nc3ccc(F)cc3F)cc21 | – | – | – | 44 | – | – | – | – | – | – | – | – | – | – | – | – | – | –
Nc1ccccc1Nc1cccc2c1Oc1ccccc1CC2=O | – | – | – | 37 | – | – | – | – | – | – | – | – | – | – | – | – | – | –
Nc1ccccc1Nc1ccc2c(c1)C(=O)Cc1ccccc1O2 | – | – | – | 36 | – | – | – | – | – | – | – | – | – | – | – | – | – | –
O=C1Cc2ccccc2Oc2ccc(Nc3ccccc3)cc21 | – | – | – | 25 | – | – | – | – | – | – | – | – | – | – | – | – | – | –
O=C1Cc2ccccc2Cc2c(Nc3ccc(F)cc3F)cccc21 | – | – | – | 6 | – | – | – | – | – | – | – | – | – | – | – | – | – | –
O=C1Cc2ccccc2Cc2c(Nc3ccccc3)cccc21 | – | – | – | 47 | – | – | – | – | – | – | – | – | – | – | – | – | – | –
Nc1cc(F)ccc1Nc1ccc2c(c1)C(=O)Cc1ccccc1O2 | – | – | – | 46 | – | – | – | – | – | – | – | – | – | – | – | – | – | –
O=C1Cc2ccccc2Oc2c(Nc3ccc(F)cc3F)cccc21 | – | – | – | 12 | – | – | – | – | – | – | – | – | – | – | – | – | – | –
O=C1Cc2ccccc2Oc2c(Nc3ccccc3)cccc21 | – | – | – | 32 | – | – | – | – | – | – | – | – | – | – | – | – | – | –
Nc1ccccc1Nc1ccc2c(c1)Oc1ccccc1NC2=O | inactive | inactive | inactive | – | inactive | inactive | inactive | inactive | inactive | inactive | inactive | inactive | inactive | inactive | inactive | inactive | inactive | 2700
Nc1cc(F)ccc1Nc1ccc2c(c1)Oc1ccccc1NC2=O | inactive | inactive | inactive | – | inactive | inactive | inactive | inactive | inactive | inactive | inactive | inactive | inactive | inactive | inactive | inactive | inactive | 2920
O=C1Cc2ccccc2Cc2cc(-c3ccccc3)ccc21 | inactive | inactive | inactive | 43 | inactive | inactive | inactive | inactive | inactive | inactive | inactive | inactive | inactive | inactive | inactive | inactive | inactive | –
O=C1Cc2ccccc2Cc2cc(NCc3ccccc3)ccc21 | inactive | inactive | inactive | 9 | inactive | inactive | inactive | inactive | inactive | inactive | inactive | inactive | inactive | inactive | inactive | inactive | inactive | –
